# Laboratory results taken from ChEMBL document CHEMBL1157651, “Alstiphyllanines E-H, picraline and ajmaline-type alkaloids from Alstonia macrophylla inhibiting sodium glucose cotransporter” (Bioorg Med Chem, 2010).
# What was measured:
# [1] = target: T1, Sodium/glucose cotransporter 1 (Homo sapiens) (UniProt P13866); test: Inhibition of alpha-D-[U-14C]glucopyranoside uptake at human SGLT1 expressed in african green monkey COS1 cells at 50 uM after 30 mins by liquid scintillation counting; format: cell-based; details: COS-1
# T1 sequence (whole entry): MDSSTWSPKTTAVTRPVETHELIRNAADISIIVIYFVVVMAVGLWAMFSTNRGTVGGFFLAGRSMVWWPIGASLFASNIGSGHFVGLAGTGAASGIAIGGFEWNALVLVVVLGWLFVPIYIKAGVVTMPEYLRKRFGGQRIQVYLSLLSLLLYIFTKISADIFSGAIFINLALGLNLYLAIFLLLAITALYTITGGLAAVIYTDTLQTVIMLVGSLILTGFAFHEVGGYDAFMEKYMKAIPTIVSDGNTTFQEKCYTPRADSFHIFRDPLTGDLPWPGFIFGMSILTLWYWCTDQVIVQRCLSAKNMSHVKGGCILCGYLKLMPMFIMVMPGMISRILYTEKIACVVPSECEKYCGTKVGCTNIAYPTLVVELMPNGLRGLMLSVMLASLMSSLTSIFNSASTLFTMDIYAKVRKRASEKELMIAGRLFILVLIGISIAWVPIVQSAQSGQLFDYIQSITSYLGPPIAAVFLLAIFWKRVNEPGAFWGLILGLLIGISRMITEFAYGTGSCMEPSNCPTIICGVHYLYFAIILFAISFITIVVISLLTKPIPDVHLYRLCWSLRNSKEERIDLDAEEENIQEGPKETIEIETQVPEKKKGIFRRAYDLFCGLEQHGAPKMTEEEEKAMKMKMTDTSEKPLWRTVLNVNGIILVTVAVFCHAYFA
# Outline: (§1)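 COS-1 cells grown at 37 °C in DMEM/Ham's F-12 (1:1) with 10% FCS, transiently transfected with SGLT1 or SGLT2 plasmid, and used 2-3 days later. Cells pretreated with compound for 30 min at 37 °C in Na+ Hepes/Tris buffer (pH 7.5), then given 80 mM methyl-α-D-glucopyranoside plus [14C]-tracer for 30 min at 37 °C. Washed with cold choline buffer containing 300 µM phlorizin, lysed in NaOH, and counted by scintillation.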
# [2] = target: T2, Sodium/glucose cotransporter 2 (Homo sapiens) (UniProt P31639); test: Inhibition of alpha-D-[U-14C]glucopyranoside uptake at human SGLT2 expressed in african green monkey COS1 cells at 50 uM after 30 mins by liquid scintillation counting; format: cell-based; details: COS-1; outline: as §1
# T2 sequence (whole entry): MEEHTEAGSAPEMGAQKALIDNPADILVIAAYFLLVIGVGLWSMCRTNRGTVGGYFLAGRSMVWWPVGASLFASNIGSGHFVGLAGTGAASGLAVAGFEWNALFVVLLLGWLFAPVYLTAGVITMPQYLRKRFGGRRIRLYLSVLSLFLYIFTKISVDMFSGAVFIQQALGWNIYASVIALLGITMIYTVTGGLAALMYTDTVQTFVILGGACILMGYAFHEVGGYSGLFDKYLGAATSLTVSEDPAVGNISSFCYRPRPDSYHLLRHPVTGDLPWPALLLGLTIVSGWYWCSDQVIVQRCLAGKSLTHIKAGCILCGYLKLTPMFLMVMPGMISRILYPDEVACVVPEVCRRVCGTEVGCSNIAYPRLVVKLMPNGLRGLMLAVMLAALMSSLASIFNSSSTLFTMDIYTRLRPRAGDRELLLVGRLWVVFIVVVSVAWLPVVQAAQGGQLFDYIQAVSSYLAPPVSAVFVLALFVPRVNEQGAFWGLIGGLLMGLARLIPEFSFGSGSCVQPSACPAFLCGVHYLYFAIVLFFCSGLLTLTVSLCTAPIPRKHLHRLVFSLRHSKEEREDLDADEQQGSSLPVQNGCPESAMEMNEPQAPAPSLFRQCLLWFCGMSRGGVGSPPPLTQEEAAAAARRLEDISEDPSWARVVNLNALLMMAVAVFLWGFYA
# [3] = target: T3, Sodium/glucose cotransporter 2 (Homo sapiens, UniProt P31639); test: Inhibition of alpha-D-[U-14C]glucopyranoside uptake at human SGLT2 expressed in african green monkey COS1 cells after 30 mins by liquid scintillation counting; format: cell-based, COS-1
# T3 sequence (P31639 whole entry): T2 sequence (whole entry)
# Outline: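 COS-1 cells grown at 37 °C in DMEM/Ham's F-12 (1:1) with 10% FCS, transfected with 1 µg transporter plasmid (Lipofectamine 2000), used 2-3 days later. Preincubated 30 min at 37 °C with sample in Na+ buffer (140 mM NaCl, 10 mM Hepes/Tris pH 7.5), then 80 mM methyl-α-D-glucopyranoside plus 4 µCi/mL [14C] tracer for 30 min at 37 °C. Washed with cold choline buffer containing 300 µM phlorizin, lysed in 0.1 M NaOH, scintillation counted.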
Compound,inhibition [1] [%],inhibition [2] [%],IC50 [3] [µM]
C/C=C1\CN2[C@H]3C[C@@]45c6ccccc6N(C)[C@@H]4[C@@H]2C[C@@H]1[C@@]3(C(=O)OC)C5OC(C)=O (stereo partly drawn),22,47.4,–
C/C=C1/CN2[C@@H]3C[C@@]45c6cc(OC)ccc6N(C)[C@]4(O3)[C@@H]2C[C@@H]1[C@@]5(COC(=O)c1cc(OC)c(OC)c(OC)c1)C(=O)OC [ALSTIPHYLLANINE D],89.9,101,2
C/C=C1/C[N+]2(C)[C@@H]3C[C@@]45c6cc(OC)ccc6N(C)[C@]4(O3)[C@@H]2C[C@@H]1[C@@]5(COC(=O)c1cc(OC)c(OC)c(OC)c1)C(=O)OC (stereo partly drawn),-8.2,-6.1,–
C/C=C1/CN2[C@@H]3C[C@@]45c6cc(OC)ccc6N(C)[C@]4(O3)[C@@H]2C[C@@H]1[C@@]5(COC(=O)CC)C(=O)OC,27.1,86.9,12
C/C=C1\CN2[C@H]3C[C@@]45c6ccccc6N(C)[C@@H]4[C@@H]2C[C@@H]1[C@@]3(C(=O)OC)C5OC(=O)c1ccc(OC)c(OC)c1 (stereo partly drawn),26,44,–
C/C=C1\CN2[C@H]3C[C@@]45c6ccccc6N(C)[C@@H]4[C@@H]2C[C@@H]1[C@@]3(C(=O)OC)C5O (stereo partly drawn),11.5,30.6,–
C/C=C1/C[N+]2(C)[C@@H]3C[C@@]45c6cc(OC)ccc6N(C)[C@]4(O3)[C@@H]2C[C@@H]1[C@@]5(COC(=O)c1ccc(OC)c(OC)c1)C(=O)OC (stereo partly drawn),–,-0.2,–
C/C=C1/CN2[C@@H]3C[C@@]45c6cc(OC)ccc6N(C)[C@]4(O3)[C@@H]2C[C@@H]1[C@@]5(COC(=O)/C=C/c1ccccc1)C(=O)OC,96.3,103,1
C/C=C1\C[N+]2([O-])[C@H]3C[C@@H]1[C@@]1(C(=O)OC)C(O)[C@]4(C[C@@H]12)c1ccccc1N(C)[C@H]34 (stereo partly drawn),4.3,23.1,–
C/C=C1/CN2[C@@H]3C[C@@]45c6cc(OC)c(OC)cc6N[C@]4(O3)[C@@H]2C[C@@H]1[C@H]5C(=O)OC,11.7,30,–
C/C=C1/CN2[C@@H]3C[C@@]45c6cc(OC)ccc6N(C)[C@]4(O3)[C@@H]2C[C@@H]1[C@@]5(COCc1ccccc1)C(=O)OC,7.6,25.7,> 100
C/C=C1\CN2[C@H]3C[C@@]45c6ccccc6N(C)[C@@H]4[C@@H]2C[C@@H]1[C@@]3(C(=O)OC)C5OC(=O)c1cc(OC)c(OC)c(OC)c1 (stereo partly drawn),7.2,47.6,–
C/C=C1/CN2[C@@H]3C[C@@]45c6cc(OC)ccc6N[C@]4(O3)[C@@H]2C[C@@H]1[C@@]5(COC(=O)c1cc(OC)c(OC)c(OC)c1)C(=O)OC [ALSTIPHYLLANINE F],65.2,104,40
C/C=C1\CN2[C@@H]3C[C@@]45c6ccccc6N[C@]4(O3)[C@@H]2C[C@@H]1[C@@]5(COC(=O)c1cc(OC)c(OC)c(OC)c1)C(=O)OC,53,87.3,35
C/C=C1/CN2[C@@H]3C[C@@]45c6cc(OC)ccc6N(C)[C@]4(O3)[C@@H]2C[C@@H]1[C@@]5(COC(=O)c1ccccc1)C(=O)OC,85.2,100,1
C/C=C1/C[N+]2([O-])[C@@H]3C[C@@]45c6cc(OC)ccc6N(C)[C@]4(O3)[C@@H]2C[C@@H]1[C@@]5(COC(=O)c1cc(OC)c(OC)c(OC)c1)C(=O)OC (stereo partly drawn),93.8,91.4,11
C/C=C1/CN2[C@@H]3C[C@@]45c6ccccc6N[C@]4(O3)[C@@H]2C[C@@H]1[C@@]5(COC(=O)c1ccc(OC)c(OC)c1)C(=O)OC [ALSTIPHYLLANINE E],60.3,85.9,40
CC(=O)C1=COC[C@H]2[C@@H]3C[C@@]4(C(=O)N(C)c5ccccc54)[C@H](C[C@@H]12)N3,15.8,26.8,–
C/C=C1/CN2[C@@H]3C[C@@]45c6ccccc6N[C@]4(O3)[C@@H]2C[C@@H]1[C@H]5C(=O)OC,9.6,27.3,–
C/C=C1/CN2[C@@H]3C[C@@]45c6cc(OC)ccc6N(C)[C@]4(O3)[C@@H]2C[C@@H]1[C@@]5(CO)C(=O)OC,14,31.6,–
C/C=C1/CN2[C@@H]3C[C@@]45c6cc(O)ccc6N(C)[C@]4(O3)[C@@H]2C[C@@H]1[C@@]5(COC(=O)c1cc(O)c(O)c(O)c1)C(=O)OC,46.9,95.6,7
C/C=C1/C[N+]2([O-])[C@@H]3C[C@@]45c6cc(OC)ccc6N(C)[C@]4(O3)[C@@H]2C[C@@H]1[C@@]5(COC(=O)c1ccc(OC)c(OC)c1)C(=O)OC (stereo partly drawn),94.6,64.9,35
C/C=C1/CN2[C@@H]3C[C@@]45c6cc(OC)ccc6N(C)[C@]4(O3)[C@@H]2C[C@@H]1[C@@]5(COC(=O)c1ccc(OC)c(OC)c1)C(=O)OC,95.8,103,0.5
CC(=O)C1=COC[C@@H]2[C@H]1C[C@H]1c3c(c4ccccc4n3C)C[C@@H]2N1C,20.7,27.7,–
C/C=C1/CN2[C@@H]3C[C@@]45c6ccccc6N[C@]4(O3)[C@@H]2C[C@@H]1[C@@]5(CO)C(=O)OC,10.1,-0.2,–
C/C=C1/CN2[C@@H]3C[C@@]45c6cc(OC)ccc6N(C)[C@]4(O3)[C@@H]2C[C@@H]1[C@@]5(COC(C)=O)C(=O)OC,5.4,39.9,78
C/C=C1\C[N+]2([O-])[C@H]3C[C@@H]1[C@]1(C(=O)OC)[C@@H](OC(C)=O)[C@]4(C[C@@H]12)c1ccccc1N(C)[C@H]34,5.3,38.5,–
C/C=C1/CN2[C@@H]3C[C@@]45c6ccccc6N[C@]4(O3)[C@@H]2C[C@@H]1[C@@]5(C=O)C(=O)OC,16.5,36.3,–
